Source: PubChem (Johns Hopkins Ion Channel Center)
TRPC4 potent: allosteric potentiators of mouse TRPC4 channel. AID 2227. B-score at 10 µM. 310,000 compounds, 0.42% hits. HEK293 TRPC4beta/mu-opioid, DAMGO EC20, Fluo-4 Ca2+ flux; hits give high values. Q9QUQ5;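 active = B-score of calcium response area above 5 SD of library B-scores, with initial fluorescence ratio within 5 SD of library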;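 note: B-score of integrated fluorescence ratio over time as area under calcium response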
TRPC4 agonist: opens the mouse TRPC4 cation channel. Q9QUQ5. HEK293 TRPC4beta/mu-opioid, Fluo4 calcium fluorescence; hits give high values. B-score at 10 µM. 310,000 compounds, 0.49% hits;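 active = B-score above 5 SD of library B-scores, and initial fluorescence ratio not above library mean plus 5 SD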;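 note: positive B-score marks a calcium rise read as TRPC4 activation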
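system = HEK293 cells stably co-expressing mouse TRPC4beta and mu-opioid receptor | schedule = Fluo4 dye loading 45 min at room temperature, 110 s recording | measure = B-scored integrated calcium fluorescence ratio | signal = Fluo4 calcium-sensitive dye fluorescence, kinetic, 1 Hz baseline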
TRPC6 activator: activates the mouse TRPC6 cation channel. AID 2550. B-score at 10 µM. 310,000 compounds, 0.13% hits. HEK293-TRPC6 membrane potential dye fluorescence; hits give high values. Q61143;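 active = B-score of the integrated fluorescence ratio above library mean plus 3 SD, and starting fluorescence ratio within library mean plus 5 SD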;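 note: higher score means more depolarization so channel activation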
Target sequence (Q61143 whole entry, looked up): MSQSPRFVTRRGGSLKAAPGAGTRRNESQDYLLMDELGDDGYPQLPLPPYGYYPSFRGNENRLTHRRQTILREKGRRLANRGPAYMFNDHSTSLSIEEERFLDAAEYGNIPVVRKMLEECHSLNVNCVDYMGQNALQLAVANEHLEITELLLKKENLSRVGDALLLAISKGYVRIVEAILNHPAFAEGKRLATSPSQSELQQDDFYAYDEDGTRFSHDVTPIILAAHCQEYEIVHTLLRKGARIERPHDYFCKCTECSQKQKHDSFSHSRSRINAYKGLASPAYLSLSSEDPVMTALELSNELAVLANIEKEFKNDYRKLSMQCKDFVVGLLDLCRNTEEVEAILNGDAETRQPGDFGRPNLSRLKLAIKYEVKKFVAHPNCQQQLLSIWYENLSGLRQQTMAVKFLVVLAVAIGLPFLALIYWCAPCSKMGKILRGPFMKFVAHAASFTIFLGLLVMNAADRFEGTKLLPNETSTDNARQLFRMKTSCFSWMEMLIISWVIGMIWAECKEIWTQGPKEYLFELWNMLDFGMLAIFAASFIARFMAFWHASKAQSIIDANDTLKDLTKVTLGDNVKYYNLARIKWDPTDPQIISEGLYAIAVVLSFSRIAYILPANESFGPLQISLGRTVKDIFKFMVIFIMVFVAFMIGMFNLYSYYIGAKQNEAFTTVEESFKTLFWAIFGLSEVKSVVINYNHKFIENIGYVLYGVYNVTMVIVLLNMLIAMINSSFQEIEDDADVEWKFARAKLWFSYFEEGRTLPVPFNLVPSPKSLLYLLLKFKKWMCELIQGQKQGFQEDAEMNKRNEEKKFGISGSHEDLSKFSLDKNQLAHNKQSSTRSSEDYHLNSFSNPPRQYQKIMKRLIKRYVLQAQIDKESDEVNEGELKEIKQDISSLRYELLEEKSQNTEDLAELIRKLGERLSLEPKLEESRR
TRPC4 block: blocks the mouse TRPC4 cation channel; HEK293 TRPC4beta/mu-opioid, DAMGO-evoked Fluo4 calcium flux; hits give low values; B-score at 10 µM; 300,000 compounds, 0.39% hits; AID 2247;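 active = B-score over 3 SD under the library average, no early fluorescence shift, positive overall ratio signal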
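Assay system: TRPC4beta/mu-opioid receptor HEK293 cell line; compound dosing: single concentration per test compound; detection: Fluo4 Ca2+ flux fluorescence; evaluation: per-well B score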
TRPC6 inh: inhibitors of mouse TRPC6 channel. Q61143. HEK293-TRPC6, membrane potential dye, ACh-evoked depolarization; hits give low values. B-score at 10 µM. 310,000 compounds, 1.1% hits. AID 2553;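 active = B-score under library mean minus 3 SD, initial fluorescence not abnormally high, positive integrated signal ratio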;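 note: B-score derived from integrated fluorescence ratio over the kinetic read; more negative B-score means stronger inhibition of depolarization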
TRPC4 spec 2: second check of whether TRPC6 inhibitors also affect mouse TRPC4. shares compounds with TRPC6 inh. HEK293 TRPC4/MOR, membrane potential dye fluorescence; channel activated by saturating DAMGO dose. inhibition, % at 10 µM. 920 compounds, 42% hits;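 active = compounds whose fluorescence signal differed from control wells by over 3 SD, either direction, in both duplicate plates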
TRPC4 spec: mouse TRPC4 off-target activity of TRPC6 inhibitors | 920 compounds, 61% hits | activity change, negative = inhibition, % at 10 µM | HEK293 TRPC4/mu-opioid, membrane potential fluorescence | shares compounds with TRPC6 inh;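 active = rise or fall in signal beyond 3 SD of buffer-only wells in both replicate plates, either sign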;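 note: integrated kinetic ratio of fluorescence range over baseline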
HEK293 MPD ctr 2-1: second counter-screen for TRPC6 inhibitors: parental HEK293 cells. shares compounds with TRPC6 inh. AID 2779. 920 compounds, 31% hits. parental HEK293 membrane potential dye fluorescence; maximal acetylcholine challenge after compound addition. signal change vs control, % at 10 µM;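 active = membrane potential signal moving either way by over 3 SD of the maximum-effect control, in both duplicate plates, meaning non-specific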
HEK293 MPD ctr-1: checks TRPC6 inhibitor effects in parental HEK293 cells. 920 compounds, 60% hits. membrane potential signal change, % at 10 µM. AID 2780. shares compounds with TRPC6 inh. parental HEK293 membrane potential dye fluorescence;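 active = membrane potential signal shifting up or down by more than 3 SD of buffer-only wells, on both duplicate plates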
HEK293 MPD ctr-2: counter-screen for TRPC6 modulators: effect in parental HEK293 cells; shares compounds with TRPC6 inh; membrane potential dye fluorescence; membrane potential signal change, % at 10 µM; 2,400 compounds, 51% hits;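 active = membrane potential signal moves up or down beyond 5 SD from buffer-only wells, on both duplicate plates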
HEK293 MPD ctr 2-2: parental HEK293 nonspecific activity of TRPC6 modulators, second screen | inhibition, % at 10 µM | shares compounds with TRPC6 inh | membrane potential dye fluorescence; after compound, maximal acetylcholine stimulation | 2,400 compounds, 14% hits;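 active = membrane potential signal drops by more than 5 SD from the mean control signal, in both duplicate plates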;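 note: plate controls were acetylcholine ECmax control wells for no effect and buffer only wells for full effect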
TRPC4/MOR mod: tests whether TRPC6 modulators also affect mouse TRPC4. 2,400 compounds, 69% hits. shares compounds with TRPC6 inh. AID 488927. percent change from control (negative = decrease, positive = increase), % at 10 µM. HEK293 TRPC4/mu-opioid, membrane potential fluorescence;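 active = membrane potential signal moved up or down beyond 5 SD of buffer control wells, in both duplicate plates, actives on both sides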;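 note: plate controls were assay buffer wells for no effect and DAMGO maximal-effect wells for full effect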
TRPC4 ctr inh 2: mouse TRPC4 off-target activity of TRPC6 modulators, second screen; 2,400 compounds, 55% hits; HEK293 TRPC4/mu-opioid, membrane potential dye fluorescence; stimulated with maximal-effect DAMGO; AID 488928; shares compounds with TRPC6 inh; inhibition, % at 10 µM;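 active = drop in membrane potential signal beyond 5 SD of the control wells in both duplicate plates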;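 note: TRPC4 counter screen for TRPC6 hits run under conditions tuned for TRPC6 not TRPC4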
TRPC6 block conf: mouse TRPC6 inhibitor confirmation. shares compounds with TRPC6 inh. HEK293-TRPC6, membrane potential dye, ACh-evoked depolarization. inhibition, % at 10 µM. 3,300 compounds, 43% hits;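 active = fluorescence ratio falls more than 5 SD below the full-stimulation control mean, in both duplicate runs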;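 note: integrated fluorescence ratio of peak minus minimum over baseline after agonist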
TRPC6 act confirm: mouse TRPC6 activator confirmation. 2,800 compounds, 11% hits. HEK293-TRPC6 membrane potential dye fluorescence, FDSS. activation, % at 10 µM. shares compounds with TRPC6 inh;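 active = ratio signal rise beyond 5 SD above unstimulated control wells' mean, seen in both duplicate runs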;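 note: plate controls were buffer EC0 wells for no effect and acetylcholine ECmax response for full effect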
Active calls of the source: *; i = inactive; . = no result shown. Shown are actives, neighbours in structure and some others; about 2.3% of the full set was active somewhere.

SMILES	TRPC4 potent	TRPC4 agonist	TRPC6 activator	TRPC4 block	TRPC6 inh	HEK293 MPD ctr-2	HEK293 MPD ctr 2-2	TRPC4/MOR mod	TRPC4 ctr inh 2	TRPC6 block conf	TRPC6 act confirm	others
CCOc1ccc(OCCOC(=O)CN(C)S(=O)(=O)c2ccc(NC(C)=O)cc2)cc1	i	i	i	i	i	.	.	.	.	.	.
COC(=O)c1ccc(N2CCN(C)CC2)c(NC(=O)c2ccc(Br)o2)c1	i	142*	i	i	-6.7*	-268%*	82%*	-38%*	94%*	74%*	i
Cc1ccc(N=Nc2c(N)[nH]n3c(=O)cc(-c4ccccc4)nc23)cc1	i	i	i	i	-8.6*	.	.	.	.	79%*	i	TRPC4 spec 2=52%*;TRPC4 spec=-17%*;HEK293 MPD ctr 2-1=i;HEK293 MPD ctr-1=-220%*
O=C1NC(=Nc2ccccc2Cl)S/C1=C\c1cccc([N+](=O)[O-])c1O	i	i	i	i	-6*	i	i	-12%*	65%*	i	i
Cc1ccc(N2C(=O)CCSC23C(=O)Nc2ccccc23)cc1 (stereo not drawn)	i	i	i	i	-6.7*	.	.	.	.	i	i	TRPC4 spec 2=i;TRPC4 spec=i;HEK293 MPD ctr 2-1=i;HEK293 MPD ctr-1=i
Cc1cc2ncc(-c3cccs3)nc2cc1C	i	i	i	i	i	.	.	.	.	.	.
S=c1[nH]nc(Cc2ccccc2)n1Cc1ccco1	i	i	i	i	-8.3*	.	.	.	.	65%*	i	TRPC4 spec 2=i;TRPC4 spec=i;HEK293 MPD ctr 2-1=14%*;HEK293 MPD ctr-1=i
O=C(C1=C[C@H](c2csc3ccccc23)C[C@H](OCc2ccc(CO)cc2)O1)N1CCCCCCC1	i	i	i	i	i	.	.	.	.	.	.
CCN(CC)CCN(C(=O)c1ccc2c(c1)OCCO2)c1nc2cc3c(cc2s1)OCO3	i	i	i	i	-5.8*	i	i	-23%*	84%*	50%*	i
Oc1ccc(/C=N/NC(=S)Nc2cccnc2)c(O)c1O	i	i	i	i	i	.	.	.	.	.	.
CCCC(=O)NC(c1ccc(N(C)C)cc1)c1ccc2cccnc2c1O (stereo not drawn)	i	i	i	i	i	.	.	.	.	.	.
Fc1ccc([C@@H]2CCNC[C@H]2COc2ccc3c(c2)OCO3)cc1	i	142*	i	i	-5.3*	i	64%*	39%*	95%*	72%*	i	TRPC4 spec 2=14%*;TRPC4 spec=47%*;HEK293 MPD ctr 2-1=i;HEK293 MPD ctr-1=0.5%*
COc1ccccc1Cn1c(C)nc2ccccc21	i	i	i	i	i	.	.	.	.	.	.
COc1ccc2c(COC(=O)CCS(=O)(=O)c3ccc(C)cc3)cc(=O)oc2c1	i	i	i	i	-5.3*	i	i	i	i	i	i
CC(C)c1ccc(NC(=O)CNCC(c2ccccc2)N(C)C)cc1 (stereo not drawn)	i	i	i	i	i	.	.	.	.	.	.
COC1CCCN(Cc2cn(C)nc2-c2ccc(Oc3ccccc3)cc2)C1 (stereo not drawn)	i	i	i	i	i	.	.	.	.	.	.
CCC[N+]1(CC#CCC(c2ccccc2)c2ccccc2)CCCCC1	i	i	i	i	-5.2*	i	i	12%*	i	42%*	i
CCc1nc(Nc2ccncc2)c2oc3ccccc3c2n1	i	i	i	i	-5.7*	i	76%*	-8.0%*	i	i	i
COCCCN1C(=O)N(c2ccc(F)cc2)C(=O)C1CC(=O)Nc1ccc(OC)cc1 (stereo not drawn)	i	i	i	i	i	.	.	.	.	.	.
CCCCn1c(-c2ccc([N+](=O)[O-])cc2)n[nH]c1=S	i	i	i	i	-15*	.	.	.	.	85%*	i	TRPC4 spec 2=i;TRPC4 spec=i;HEK293 MPD ctr 2-1=-18%*;HEK293 MPD ctr-1=i
COCC(=O)NC1CC2CCCC(C1)N2Cc1ccccc1 (stereo not drawn)	i	i	i	i	i	.	.	.	.	.	.
Cn1c2ccc(F)cc2c2nnc(SCCN3CCCCC3)nc21	i	i	i	i	-7.4*	.	.	.	.	i	i	TRPC4 spec 2=76%*;TRPC4 spec=-13%*;HEK293 MPD ctr 2-1=16%*;HEK293 MPD ctr-1=-204%*
Cc1ccc(NC(=O)c2cc([N+](=O)[O-])ccc2NCc2cccnc2)cc1	i	i	i	i	-6.7*	.	.	.	.	i	i	TRPC4 spec 2=i;TRPC4 spec=i;HEK293 MPD ctr 2-1=i;HEK293 MPD ctr-1=-145%*
O=C(NC(=S)NC1CCSC1=O)c1cccs1 (stereo not drawn)	i	i	i	i	-6.4*	i	i	i	i	i	i
CC1CCCC(C)N1CCCNC(=O)Cn1c(=O)c2cccn2c2cccnc21 (stereo not drawn)	i	i	i	i	i	.	.	.	.	.	.
N=c1c2c3c(sc2ncn1Nc1ccccc1)CCC3	i	i	i	i	-5.3*	i	i	-8.5%*	52%*	51%*	i
